Compound activity: PubChem BioAssay, Johns Hopkins Ion Channel Center
In the library only some 2.3% were active in any assay of this set; here they are far more common.
TRPC6 act: activators of mouse TRPC6 channel | Q61143 | HEK293-TRPC6 membrane potential dye fluorescence; stronger effect = higher value | B-score at 10 µM | 310,000 tested, 0.13% active;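 active means B-score of the integrated fluorescence ratio above library mean plus 3 SD, and starting fluorescence ratio within library mean plus 5 SD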;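 further: higher score means more depolarization so channel activation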
Target sequence (Q61143 whole entry, looked up): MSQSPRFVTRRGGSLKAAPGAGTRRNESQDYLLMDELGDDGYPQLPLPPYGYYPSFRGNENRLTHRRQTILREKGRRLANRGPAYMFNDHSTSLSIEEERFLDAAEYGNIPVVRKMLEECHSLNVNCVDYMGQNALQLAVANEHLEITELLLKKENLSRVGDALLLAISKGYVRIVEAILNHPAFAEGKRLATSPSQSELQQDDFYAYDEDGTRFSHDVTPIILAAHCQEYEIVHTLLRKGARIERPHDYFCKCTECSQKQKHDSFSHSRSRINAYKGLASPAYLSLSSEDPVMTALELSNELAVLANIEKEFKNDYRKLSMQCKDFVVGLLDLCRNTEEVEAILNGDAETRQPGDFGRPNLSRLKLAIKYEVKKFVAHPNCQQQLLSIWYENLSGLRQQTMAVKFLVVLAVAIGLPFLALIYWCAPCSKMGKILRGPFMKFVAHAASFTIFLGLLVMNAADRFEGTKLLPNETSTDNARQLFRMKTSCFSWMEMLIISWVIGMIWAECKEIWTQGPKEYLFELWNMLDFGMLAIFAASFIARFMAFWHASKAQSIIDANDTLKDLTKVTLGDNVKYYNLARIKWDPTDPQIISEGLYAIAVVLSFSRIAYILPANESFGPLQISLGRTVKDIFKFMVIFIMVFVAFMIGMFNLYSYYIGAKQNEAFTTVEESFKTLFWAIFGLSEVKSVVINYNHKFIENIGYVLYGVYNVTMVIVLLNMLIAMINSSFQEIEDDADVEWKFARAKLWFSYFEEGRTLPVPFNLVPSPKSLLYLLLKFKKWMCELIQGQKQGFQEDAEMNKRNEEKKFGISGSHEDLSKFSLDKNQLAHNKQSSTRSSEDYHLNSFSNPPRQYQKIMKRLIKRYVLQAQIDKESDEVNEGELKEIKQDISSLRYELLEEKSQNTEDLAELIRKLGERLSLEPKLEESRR
TRPC4 potent: TRPC4 (mouse) allosteric potentiation; AID 2227; 310,000 tested, 0.42% active; HEK293 TRPC4beta/mu-opioid, DAMGO EC20, Fluo-4 Ca2+ flux; stronger effect = higher value; B-score at 10 µM;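 active means B-score of calcium response area above 5 SD of library B-scores, with initial fluorescence ratio within 5 SD of library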;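 further: B-score of integrated fluorescence ratio over time as area under calcium response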
TRPC6 inhibitor: inhibitors of mouse TRPC6 channel | HEK293-TRPC6, membrane potential dye, ACh-evoked depolarization; stronger effect = lower value | B-score at 10 µM | AID 2553 | 310,000 tested, 1.1% active;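 active means B-score under library mean minus 3 SD, initial fluorescence not abnormally high, positive integrated signal ratio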;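 further: B-score derived from integrated fluorescence ratio over the kinetic read; more negative B-score means stronger inhibition of depolarization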
TRPC4 agonist: TRPC4 (mouse) channel activation; Q9QUQ5; HEK293 TRPC4beta/mu-opioid, Fluo4 calcium fluorescence; stronger effect = higher value; B-score at 10 µM; 310,000 tested, 0.49% active; AID 2237;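 active means B-score above 5 SD of library B-scores, and initial fluorescence ratio not above library mean plus 5 SD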;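 further: positive B-score marks a calcium rise read as TRPC4 activation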
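Assay system: HEK293 stable line with TRPC4beta plus mu-opioid receptor; schedule: 45 min room-temperature Fluo4 loading, 110 s read; technique: kinetic Fluo4 calcium fluorescence; evaluation: integrated baseline-normalised fluorescence ratio, converted to per-well B score; controls: buffer (low) and maximal DAMGO (high)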
TRPC4 block: inhibitors of mouse TRPC4 channel | Q9QUQ5 | HEK293 TRPC4beta/mu-opioid, DAMGO-evoked Fluo4 calcium flux; stronger effect = lower value | B-score at 10 µM | 300,000 tested, 0.39% active | AID 2247;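 active means B-score over 3 SD under the library average, no early fluorescence shift, positive overall ratio signal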
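Assay system: Stable TRPC4beta/mu-opioid receptor HEK293 cells | Reagent: DAMGO in two steps, submaximal then maximal | Compound dosing: Single concentration per test compound | Signal: Fluo4 Ca2+ flux fluorescence | Evaluation: Per-well B score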
TRPC4 sel inh 2: second selectivity test of TRPC6 inhibitors: effect on mouse TRPC4 | shares compounds with TRPC6 inhibitor | AID 2776 | inhibition, % at 10 µM | 920 tested, 42% active | HEK293 TRPC4/MOR, membrane potential dye fluorescence; channel activated by saturating DAMGO dose;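 active means compounds whose fluorescence signal differed from control wells by over 3 SD, either direction, in both duplicate plates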
TRPC4 spec: mouse TRPC4 off-target activity of TRPC6 inhibitors; HEK293 TRPC4/mu-opioid, membrane potential fluorescence; activity change, negative = inhibition, % at 10 µM; 920 tested, 61% active; shares compounds with TRPC6 inhibitor; AID 2777;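 active means rise or fall in signal beyond 3 SD of buffer-only wells in both replicate plates, either sign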;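 further: integrated kinetic ratio of fluorescence range over baseline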
HEK293 MPD ctr 2-1: second counter-screen for TRPC6 inhibitors: parental HEK293 cells | shares compounds with TRPC6 inhibitor | parental HEK293 membrane potential dye fluorescence; maximal acetylcholine challenge after compound addition | signal change vs control, % at 10 µM | 920 tested, 31% active | AID 2779;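 active means membrane potential signal moving either way by over 3 SD of the maximum-effect control, in both duplicate plates, meaning non-specific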
HEK293 MPD ctr-1: counter-screen for TRPC6 inhibitors: effect in parental HEK293 cells. shares compounds with TRPC6 inhibitor. parental HEK293 membrane potential dye fluorescence. membrane potential signal change, % at 10 µM. 920 tested, 60% active. AID 2780;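 active means membrane potential signal shifting up or down by more than 3 SD of buffer-only wells, on both duplicate plates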
HEK293 MPD ctr-2: checks TRPC6 modulator effects in parental HEK293 cells. 2,400 tested, 51% active. shares compounds with TRPC6 inhibitor. membrane potential dye fluorescence. AID 488924. membrane potential signal change, % at 10 µM;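 active means membrane potential signal moves up or down beyond 5 SD from buffer-only wells, on both duplicate plates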
HEK293 MPD ctr 2-2: second check of TRPC6 modulator effects in parental HEK293 cells; shares compounds with TRPC6 inhibitor; membrane potential dye fluorescence; after compound, maximal acetylcholine stimulation; inhibition, % at 10 µM; 2,400 tested, 14% active;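 active means membrane potential signal drops by more than 5 SD from the mean control signal, in both duplicate plates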;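 further: plate controls were acetylcholine ECmax control wells for no effect and buffer only wells for full effect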
TRPC4/MOR mod: selectivity of TRPC6 modulators against mouse TRPC4; HEK293 TRPC4/mu-opioid, membrane potential fluorescence; shares compounds with TRPC6 inhibitor; percent change from control (negative = decrease, positive = increase), % at 10 µM; 2,400 tested, 69% active;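 active means membrane potential signal moved up or down beyond 5 SD of buffer control wells, in both duplicate plates, actives on both sides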;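 further: plate controls were assay buffer wells for no effect and DAMGO maximal-effect wells for full effect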
TRPC4/MOR inh 2: second selectivity test of TRPC6 modulators against mouse TRPC4; shares compounds with TRPC6 inhibitor; HEK293 TRPC4/mu-opioid, membrane potential dye fluorescence; stimulated with maximal-effect DAMGO; inhibition, % at 10 µM; 2,400 tested, 55% active; AID 488928;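 active means drop in membrane potential signal beyond 5 SD of the control wells in both duplicate plates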;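 further: TRPC4 counter screen for TRPC6 hits run under conditions tuned for TRPC6 not TRPC4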
TRPC6 inh conf: confirmation of mouse TRPC6 inhibitors; shares compounds with TRPC6 inhibitor; HEK293-TRPC6, membrane potential dye, ACh-evoked depolarization; inhibition, % at 10 µM; 3,300 tested, 43% active;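 active means fluorescence ratio falls more than 5 SD below the full-stimulation control mean, in both duplicate runs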;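 further: integrated fluorescence ratio of peak minus minimum over baseline after agonist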
TRPC6 act confirm: confirmation of mouse TRPC6 activators; shares compounds with TRPC6 inhibitor; HEK293-TRPC6 membrane potential dye fluorescence, FDSS; activation, % at 10 µM; 2,800 tested, 11% active;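 active means ratio signal rise beyond 5 SD above unstimulated control wells' mean, seen in both duplicate runs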;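 further: plate controls were buffer EC0 wells for no effect and acetylcholine ECmax response for full effect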
Starred values were filed as active, the others as inactive.

`CCCCCCC(=O)N1CCCC(c2nc(-c3cccc(OC)c3)no2)C1` (stereo unspecified) gave TRPC6 act inactive, TRPC4 potent inactive, TRPC6 inhibitor -5.86*, TRPC4 agonist inactive, TRPC4 block inactive, HEK293 MPD ctr-2 inactive, HEK293 MPD ctr 2-2 inactive, TRPC4/MOR mod 10.5%*, TRPC4/MOR inh 2 30.5%* and TRPC6 inh conf 64.5%*.
Screening Cc1cc(C[n+]2cc(Cl)ccc2N)c2ncccc2c1 returned TRPC6 act inactive, TRPC4 potent inactive, TRPC6 inhibitor inactive, TRPC4 agonist inactive and TRPC4 block inactive.
For CC(=O)c1ccc(NC(=O)C2CCCN(S(=O)(=O)c3ccc(-n4cnnn4)cc3)C2)cc1 (stereo unspecified) the results were TRPC6 act inactive, TRPC4 potent inactive, TRPC6 inhibitor inactive, TRPC4 agonist inactive and TRPC4 block inactive.
`CC12CCC(=O)N1C(C(=O)Nc1cc(C(F)(F)F)ccc1N1CCCCC1)CS2` (stereo unspecified) gave TRPC6 act inactive, TRPC4 potent inactive, TRPC6 inhibitor inactive, TRPC4 agonist inactive and TRPC4 block inactive.
`Cc1cc(C)c2nc3sc(C(=O)N4CCOCC4)c(N)c3cc2c1` gave TRPC6 act 23.3*, TRPC4 potent inactive, TRPC6 inhibitor -5.01*, TRPC4 agonist inactive, TRPC4 block inactive, HEK293 MPD ctr-2 899.5%*, HEK293 MPD ctr 2-2 83.0%*, TRPC4/MOR mod 189.0%*, TRPC4/MOR inh 2 inactive, TRPC6 inh conf inactive and TRPC6 act confirm 297.0%*.
Screening CCOCCN1CCN(C2c3ccccc3CSc3ccccc32)CC1 (stereo unspecified) returned TRPC6 act inactive, TRPC4 potent inactive, TRPC6 inhibitor -8.33*, TRPC4 agonist inactive, TRPC4 block inactive, TRPC4 sel inh 2 72.0%*, TRPC4 spec 17.5%*, HEK293 MPD ctr 2-1 inactive, HEK293 MPD ctr-1 9.5%* and TRPC6 inh conf inactive.
`NS(=O)(=O)c1ccc(CCNC(=O)COC(=O)CCSc2ccc(Cl)cc2)cc1` gave TRPC6 act inactive, TRPC4 potent inactive, TRPC6 inhibitor inactive, TRPC4 agonist inactive and TRPC4 block inactive.
O=C(CCCSc1nnc(-c2cccs2)n1CC1CCCO1)c1ccccc1 (stereo unspecified) was read as TRPC6 act inactive, TRPC4 potent inactive, TRPC6 inhibitor -5.18*, TRPC4 agonist inactive, TRPC4 block inactive, HEK293 MPD ctr-2 186.5%*, HEK293 MPD ctr 2-2 inactive, TRPC4/MOR mod 33.5%*, TRPC4/MOR inh 2 inactive and TRPC6 inh conf inactive.
For Cc1cc(NC(=O)Cc2cccs2)nn1CC(=O)NCc1ccco1 the results were TRPC6 act inactive, TRPC4 potent inactive, TRPC6 inhibitor inactive, TRPC4 agonist inactive and TRPC4 block inactive.
`COc1ccc(S(=O)(=O)Nc2ccccc2-c2nnn(CC(=O)Nc3ccccc3OC)n2)cc1` gave TRPC6 act inactive, TRPC4 potent inactive, TRPC6 inhibitor -5.28*, TRPC4 agonist inactive, TRPC4 block inactive, HEK293 MPD ctr-2 inactive, HEK293 MPD ctr 2-2 inactive, TRPC4/MOR mod inactive, TRPC4/MOR inh 2 inactive, TRPC6 inh conf inactive and TRPC6 act confirm inactive.
Screening CC(=O)N(C)c1nnc(-c2cnccn2)s1 returned TRPC6 act inactive, TRPC4 potent inactive, TRPC6 inhibitor -6.46*, TRPC4 agonist inactive, TRPC4 block inactive, HEK293 MPD ctr-2 -233.5%*, HEK293 MPD ctr 2-2 inactive, TRPC4/MOR mod -32.0%*, TRPC4/MOR inh 2 inactive, TRPC6 inh conf inactive and TRPC6 act confirm inactive.
For CC1=C/C(=C/N(C)c2ccccc2)C(=O)S1 the results were TRPC6 act inactive, TRPC4 potent inactive, TRPC6 inhibitor inactive, TRPC4 agonist inactive and TRPC4 block inactive.
For CN1CCN(c2ncnc3c2[nH]c2ccc(F)cc23)CC1 the results were TRPC6 act inactive, TRPC4 potent inactive, TRPC6 inhibitor inactive, TRPC4 agonist inactive and TRPC4 block inactive.
`O=S(=O)(c1ccc(S(=O)(=O)N2CCOCC2)cc1)N1CCCC1` gave TRPC6 act inactive, TRPC4 potent inactive, TRPC6 inhibitor inactive, TRPC4 agonist inactive and TRPC4 block inactive.
Screening O=C(O)c1ccc(Cn2cnc3cccnc32)cc1 returned TRPC6 act inactive, TRPC4 potent inactive, TRPC6 inhibitor inactive, TRPC4 agonist inactive and TRPC4 block inactive.
For COc1ccc(C(CCNCc2ccc(N(C)C)cc2)C(C)C)cc1 (stereo unspecified) the results were TRPC6 act inactive, TRPC4 potent inactive, TRPC6 inhibitor -5.17*, TRPC4 agonist inactive, TRPC4 block inactive, HEK293 MPD ctr-2 237.0%*, HEK293 MPD ctr 2-2 inactive, TRPC4/MOR mod 44.5%*, TRPC4/MOR inh 2 56.0%* and TRPC6 inh conf 46.5%*.
